For assay [1], the target named is T1, Pyruvate kinase PKM (Homo sapiens, UniProt P14618). Nature of the assay: Inhibition of PKM2 in human PC9 cells at 0.25 uM using PEP as substrate incubated for 6 hrs by OxiRed probe-based colorimetric analysis. The assay is classed as cell-based. In short, it runs like this: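 PC-9 cells seeded at 5 × 10^5 cells/mL, after 24 h given 0.25 µM compound or DMSO for 6 h. Lysate pyruvate kinase activity read with a colorimetric kit measuring H2O2 made from PEP and […] through PK and then pyruvate oxidase. n = 3.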
T1 sequence (P14618 2-531 limits assumed): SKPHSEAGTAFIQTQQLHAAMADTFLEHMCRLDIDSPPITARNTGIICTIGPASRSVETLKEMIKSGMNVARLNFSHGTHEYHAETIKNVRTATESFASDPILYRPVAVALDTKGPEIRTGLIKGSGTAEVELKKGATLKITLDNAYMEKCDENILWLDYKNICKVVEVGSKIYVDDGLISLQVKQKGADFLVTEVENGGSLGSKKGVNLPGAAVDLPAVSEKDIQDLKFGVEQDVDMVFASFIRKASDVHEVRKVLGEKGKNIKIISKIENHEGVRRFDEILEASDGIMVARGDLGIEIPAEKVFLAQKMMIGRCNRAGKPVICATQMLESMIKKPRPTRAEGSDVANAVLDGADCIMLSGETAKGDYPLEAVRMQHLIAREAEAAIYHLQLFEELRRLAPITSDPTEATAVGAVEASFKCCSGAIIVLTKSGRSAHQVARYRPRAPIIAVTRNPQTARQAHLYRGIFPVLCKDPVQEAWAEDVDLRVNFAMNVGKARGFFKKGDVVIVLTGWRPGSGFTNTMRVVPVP

A further assay concerns PC-9. Nature of the assay: Induction of ROS production in human PC9 cells at 0.25 and 0.5 uM incubated for 6 hrs by H2DCFDA dye-based fluorescence assay. The assay is classed as functional, cell-based. The method in brief:
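PC-9 cells at 2 × 10^4 per well, after 24 h treated with compound or DMSO for 6 h. Cells washed, given 1X ROS label in assay buffer for 45 min at 37 °C in the dark, fluorescence read at Ex/Em 495/529 nm as an end point. n = 3.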

Assay [2] addresses T2, Malate dehydrogenase, mitochondrial (Homo sapiens) (UniProt P40926).
T2 sequence (whole entry): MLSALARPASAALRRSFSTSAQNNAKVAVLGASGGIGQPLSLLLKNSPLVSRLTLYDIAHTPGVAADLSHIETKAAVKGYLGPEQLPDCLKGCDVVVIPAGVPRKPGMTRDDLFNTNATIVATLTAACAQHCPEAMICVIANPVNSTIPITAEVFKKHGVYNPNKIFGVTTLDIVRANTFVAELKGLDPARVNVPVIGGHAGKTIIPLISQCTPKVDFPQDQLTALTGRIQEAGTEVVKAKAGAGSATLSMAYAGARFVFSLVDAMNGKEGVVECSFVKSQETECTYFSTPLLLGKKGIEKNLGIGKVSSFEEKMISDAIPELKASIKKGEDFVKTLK
Nature of the assay: Binding affinity to MDHM in human PC9 cells incubated for 1 hr by ABPP-SILAC assay. The assay is classed as cell-based. The method in brief:
(§1)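 PC-9 cells passaged at least six times in SILAC DMEM with 10% dialyzed FBS plus 100 µg/mL light or 13C/15N-labeled Arg/Lys. Heavy cells got ABPP probe (1 µM) and light cells DMSO, 1 h at 37 °C. Cells mixed 1:1, sonicated, spun at 100,000g, protein normalized to 1 mg/mL. Click biotin-azide, streptavidin bead pulldown 16 h at 4 °C, SDS-PAGE, on-bead trypsin digestion, LC-MS/MS.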

Assay [3] concerns the target T1, Pyruvate kinase PKM. Kind of assay: Inhibition of PKM2 in human PC9 cells assessed as reduction in beta-catenin phosphorylation incubated for 24 hrs by Western blot analysis. The assay is classed as cell-based. In short, it runs like this: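 PC-9 cells seeded at 5 × 10^5 cells/mL; after 24 h given 0–1 µM compound or DMSO for 24 h. Lysates run on 10% SDS-PAGE, transferred to nitrocellulose, probed for PKM2, EGFR, p-STAT3, STAT3, p-β-catenin, β-catenin and β-actin with HRP secondaries, ECL detection.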
(In general: In western blotting, separated proteins are transferred to a membrane and probed.)

Assay [4] addresses T3, Phosphoenolpyruvate carboxykinase [GTP], mitochondrial (Homo sapiens) (UniProt Q16822).
T3 sequence (whole entry): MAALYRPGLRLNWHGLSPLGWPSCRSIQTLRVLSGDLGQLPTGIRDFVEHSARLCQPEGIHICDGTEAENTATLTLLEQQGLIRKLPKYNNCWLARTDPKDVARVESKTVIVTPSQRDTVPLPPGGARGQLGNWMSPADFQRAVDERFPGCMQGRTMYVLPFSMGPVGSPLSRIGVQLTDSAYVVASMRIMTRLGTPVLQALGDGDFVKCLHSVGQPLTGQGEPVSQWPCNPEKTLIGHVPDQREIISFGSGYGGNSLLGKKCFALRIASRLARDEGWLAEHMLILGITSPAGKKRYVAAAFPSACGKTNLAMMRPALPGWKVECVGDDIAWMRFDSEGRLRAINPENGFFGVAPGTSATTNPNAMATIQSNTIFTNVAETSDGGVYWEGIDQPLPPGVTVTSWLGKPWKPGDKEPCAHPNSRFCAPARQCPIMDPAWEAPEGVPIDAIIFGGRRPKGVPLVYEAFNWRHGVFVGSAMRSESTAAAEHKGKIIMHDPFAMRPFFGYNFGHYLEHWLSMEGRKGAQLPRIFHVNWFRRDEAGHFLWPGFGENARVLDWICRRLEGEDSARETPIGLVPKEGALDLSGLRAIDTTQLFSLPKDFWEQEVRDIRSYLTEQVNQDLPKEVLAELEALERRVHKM
Kind of assay: Binding affinity to PCKGM in human PC9 cells incubated for 1 hr by ABPP-SILAC assay. The assay is classed as cell-based. In short, it runs like this:
as §1

The subject of the next assay is Mus musculus. Kind of assay: In vivo inhibition of PKM2 in human PC9 cells xenografted in athymic nude mouse assessed as reduction in PKM2 expression at 10 mg/kg, ip administered once daily for 25 days measured post-last dose by Western blot analysis. The assay is classed as functional, organism-based. In short, it runs like this:
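Tumors from PC-9 xenograft nude mice given 10 mg/kg i.p. daily or vehicle for 25 days (n = 8 per group) were lysed for Western blots of PKM2, EGFR, Stat3 and β-catenin. Bands quantified by ImageJ and normalized to GAPDH.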

A further assay relates to PC-3. Kind of assay: Antiproliferative activity against human PC3 cells assessed as reduction in cell viability incubated for 24 hrs by MTT assay. Type of assay: functional, cell-based. The settings on record: PC-3, 24 h. The method in brief:
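Cells seeded at 3,500 per well in 10% FBS and left overnight, then exposed to test agent or vehicle in 5% FBS for 24 h. MTT added for 1 h, then medium swapped for DMSO and absorbance read at 560 nm. Viability given as percent of vehicle-treated control. Run in triplicate.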
For orientation: Tetrazolium assays rely on reduction of a dye to a coloured formazan, in cell work by metabolically active cells.

The target in assay [5] is T4, Citrate synthase, mitochondrial (Homo sapiens) (UniProt O75390).
T4 sequence (whole entry): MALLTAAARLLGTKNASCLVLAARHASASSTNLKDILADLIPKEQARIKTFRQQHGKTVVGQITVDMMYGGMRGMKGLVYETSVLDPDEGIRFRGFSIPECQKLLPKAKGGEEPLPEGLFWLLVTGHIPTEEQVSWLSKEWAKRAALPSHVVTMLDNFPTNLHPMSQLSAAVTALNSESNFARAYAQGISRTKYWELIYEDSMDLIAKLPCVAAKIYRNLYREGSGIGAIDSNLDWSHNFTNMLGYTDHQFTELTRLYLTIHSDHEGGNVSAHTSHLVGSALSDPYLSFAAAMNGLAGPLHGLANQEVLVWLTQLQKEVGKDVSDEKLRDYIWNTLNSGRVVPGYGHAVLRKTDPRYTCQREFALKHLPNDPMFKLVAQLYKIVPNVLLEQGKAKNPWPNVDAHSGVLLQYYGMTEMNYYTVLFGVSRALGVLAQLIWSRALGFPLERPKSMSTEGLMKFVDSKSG
Nature of the assay: Binding affinity to CS in human PC9 cells incubated for 1 hr by ABPP-SILAC assay. The assay is classed as cell-based. The method in brief:
as §1

For assay [6], the target named is T1, Pyruvate kinase PKM. Nature of the assay: Inhibition of PKM2 in human PC9 cells assessed as increase in oxygen consumption rate at 0.25 to 1 uM preincubated for 4 hrs followed by glucose/oligomycin/2-DG addition and measured after 1 hr by seahorse XFe96 analyser based assay. The assay is classed as cell-based. The method in brief: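 PC-9 cells, 5 × 10^4 per well, seeded 24 h ahead, then treated with DMSO or compound at 0.25, 0.5 or 1 µM for 4 h at 37 °C. Cells held 1 h without CO2 in glycolysis medium. Seahorse glycolysis stress test with serial injections of 10 mM glucose, oligomycin and 50 mM 2-DG; ECAR and OCR recorded together. Six wells per point.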

Structures are written as SMILES. Calls of active or inactive are those of the source. No cut-off for these calls is given here.

As a reminder, the IC50 is the midpoint of a concentration-inhibition curve. Regarding `C#CC(=O)Nc1ccc(-n2nc(CCC(=O)NC)cc2-c2ccc(-c3ccc(C(F)(F)F)cc3)cc2)cc1`, the inhibition result at Pyruvate kinase PKM [1], in the assay with Mus musculus and at Pyruvate kinase PKM [6] was “Active” throughout. The outcome in the assay with PC-9 was inactive. Also, the result in assay [2], in [4] and in assay [5] was Active. Moreover, the inhibition result on Pyruvate kinase PKM [3] was “Dose-dependent effect”. For the same compound, the IC50 in the assay on PC-3 was 600 nM.

Source of the values: ChEMBL document CHEMBL4414568, “Development of Novel Irreversible Pyruvate Kinase M2 Inhibitors” (J Med Chem, 2019).
